Rad51 HR inh: blocks human Rad51 in homologous recombination. Q06609. hRad51 DNA strand exchange, fluorescence dequenching. inhibition, % at 10 µM. 0.085% of 200,000 active. AID 1385;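 active = inhibition above 40% at the single screening dose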
Target sequence (Q06609 whole entry, looked up): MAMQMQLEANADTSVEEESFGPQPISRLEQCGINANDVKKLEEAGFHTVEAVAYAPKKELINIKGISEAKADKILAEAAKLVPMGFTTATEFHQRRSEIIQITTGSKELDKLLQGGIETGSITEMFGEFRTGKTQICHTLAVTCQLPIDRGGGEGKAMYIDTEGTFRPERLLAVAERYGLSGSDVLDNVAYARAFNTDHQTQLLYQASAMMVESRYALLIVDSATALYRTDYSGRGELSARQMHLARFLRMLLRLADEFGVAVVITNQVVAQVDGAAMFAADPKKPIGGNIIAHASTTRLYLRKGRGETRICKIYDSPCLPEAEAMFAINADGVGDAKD
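Material: human Rad51–ssDNA filaments; Probe or stimulus: labelled 47-mer dsDNA for strand exchange; Doses: single 10 µM dose; Incubation: 37 °C 15-min filament assembly, 30-min compound preincubation, 15-min exchange; Technique: FRET fluorescence dequenching, excitation 485 nm, emission 520 nm; Measure: Fluorescence-based percent inhibition, control- and blank-normalised; Benchmarks: plate control and blank wells.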
FLuc act counter: firefly luciferase counter-screen for stimulation assays. 200,000 tested, under 10 active. P08659. ATPlite luciferase biochemical, luminescence, 10 min; 0 = ATP-free wells, 1 = DMSO control. activation factor at 10 µM;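 active = luciferase activation factor, scaled between plate controls, of at least 2 with compound at 10 µM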
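System: cell-free luciferase reagent; medium: PBS as buffer for the ATP substrate; doses: test compounds dosed from 2 mM stocks in 100% DMSO; incubation: 10 min, room temperature; measured by: luminescence from luciferase reaction; read-out: luciferase activation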
NF-kB neuron act: compounds increasing NF-kB expression in human neuronal cells | NF-kB reporter expression; hits give high values | fold change at 12.5 µM | 1.6% of 190,000 active | AID 1239; in the data active = fold change above about 3.3
APP 5'UTR act: activates APP 5'UTR luciferase reporter; SH-SY5Y APP 5'UTR luciferase reporter, luminescence; zero percent = DMSO vehicle wells; 1% of 190,000 active; activation, % at 2 µM; AID 1276;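 active = activation above a set limit, based on mean plus 3 SD of controls, cut at about 140% in these data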
STAT1 act: activators of IFN-gamma induced STAT1 signaling; NIH 3T3 STAT1-luciferase reporter, luminescence; 100% = IFN-gamma alone, no compound; activation (% of control), % at 5.5 µM; 2.6% of 200,000 active; AID 932;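 active = activation above the screen-wide mean activation plus 3 SD, cut at about 130% in these data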
FLuc inh counter: inhibits firefly luciferase, flagging false hits in luciferase inhibition screens | ATPLite firefly luciferase biochemical luminescence, 10 min | inhibition, % at 10 µM | 1.5% of 200,000 active | AID 1006;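 active = inhibition above about 50% when tested at 10 µM, limit read from the data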
Large screens that a line does not name were inactive. Hits are enriched below; roughly 3.9% of the tested compounds scored in any of these assays.

CC1CCCN(c2nc(N(C)c3ccccc3)nc(N)c2[N+](=O)[O-])C1 (centres undefined)	none (no result: FLuc act counter, NF-kB neuron act, APP 5'UTR act, STAT1 act, FLuc inh counter)
CCS/C(N)=N/N=C/c1cc(C)ccc1O	NF-kB neuron act 13.2, APP 5'UTR act 160.0, STAT1 act 132.5, FLuc inh counter 89.6
CC1=C(C(=O)OCC(Br)(Br)Br)C(c2ccc(Br)cc2)NC(=O)N1CCCC(=O)O (centres undefined)	none
Cc1ccc(C(=O)COC(=O)CCCC(=O)Nc2cc(C(F)(F)F)ccc2Cl)cc1C	FLuc inh counter 54.2 (no result: Rad51 HR inh)
Cc1cc(C)n2nc(Sc3ncccc3[N+](=O)[O-])nc2n1	none (no result: FLuc act counter, NF-kB neuron act, APP 5'UTR act, STAT1 act, FLuc inh counter)
Cc1ccc(C(=O)/C=C/Nc2ccccc2C(N)=O)o1	FLuc inh counter 62.7
COc1ccc(-c2cnnc(N/N=C/c3ccc(O)c(O)c3)n2)cc1	FLuc inh counter 85
O=C(Nc1cccc(S(=O)(=O)N2CCCCC2)c1)c1ccc2c(=O)n3c(nc2c1)CCCCC3	none
CCc1nnc(NC(=O)c2cccc(OC)c2)s1	STAT1 act 137.2
O/N=C/c1ccn(-c2ccc(Br)cc2)c1	STAT1 act 131.0
O=C(c1cccs1)N(C(=O)c1cccs1)c1ccc(Br)cn1	NF-kB neuron act 4, STAT1 act 134
COc1ccc(OCC(=O)NNC(=O)c2cc3ccccc3o2)cc1	none
Cn1c(/N=C/c2c[nH]c3ccccc23)nc2ccccc21	FLuc inh counter 88
COc1ccc(C2=NOC(CNC(=S)N3CCOCC3)C2)cc1 (centres undefined)	none (no result: FLuc act counter, NF-kB neuron act, APP 5'UTR act, STAT1 act, FLuc inh counter)
Cn1cc2ccc(N)cc2n1	none
COC(=O)c1nn(-c2ccc(-c3ccccc3)cc2)cc1O	NF-kB neuron act 4.6, APP 5'UTR act 156, FLuc inh counter 80
c1ccc(-c2noc(CC3CCCCC3)n2)nc1	STAT1 act 132.7, FLuc inh counter 51.7
N#Cc1c(NCCO)nc(NCc2ccccc2)c2c1CCN(Cc1ccccc1)C2	NF-kB neuron act 5.81
CN1CCN(CC(=O)N(C)c2nc(-c3ccccc3)cs2)CC1	STAT1 act 133.8
CC1CC(CCC(=O)NC(=S)Nc2ccc(Cl)cn2)C(=O)O1 (centres undefined)	none
O=C1CNC(=S)N1CCc1ccccc1Cl	none (no result: FLuc act counter, NF-kB neuron act, APP 5'UTR act, STAT1 act, FLuc inh counter)
O=C1N=C(N2CCN(c3ccccc3)CC2)S/C1=C\c1ccco1	FLuc inh counter 60.6
CCN1CCN(c2oc(/C=C/c3ccccc3)nc2C#N)CC1	none (no result: FLuc act counter, NF-kB neuron act, APP 5'UTR act, STAT1 act, FLuc inh counter)
Cc1cccnc1NC(=S)NCCc1ccccc1	STAT1 act 130
CCCC(=O)c1ccc(N2CCCCC2)c(F)c1	STAT1 act 130.3
Cn1cc(NC(=O)c2cc(NC(=O)c3cc(NC=O)cn3C)cn2C)cc1C(=O)NCCC(=N)N	Rad51 HR inh 48 (no result: FLuc act counter, NF-kB neuron act, APP 5'UTR act, STAT1 act, FLuc inh counter)
CC(=O)c1ccc(N2CCN(C(=O)c3ccc(Cn4c(=S)[nH]c5ccc(N6CCOCC6)cc5c4=O)cc3)CC2)cc1	none
COc1ccccc1NC(=O)c1cc2ccccc2o1	STAT1 act 154
Cc1nnc(SCc2cnc(-c3ccc(C(C)C)cc3)s2)n1C	NF-kB neuron act 5.7, APP 5'UTR act 152, FLuc inh counter 95
Cc1cc(/C=N/NC(=O)c2cccc(N(C)C)c2)c(C)n1-c1cc(C(=O)O)cc(C(=O)O)c1	none
CN1CCN(C(=O)c2cccc(COc3cc(Cl)ccc3Cl)c2)CC1	none
COc1ccc2c(c1)O/C(=C\c1sccc1C)C2=O	FLuc inh counter 85.5
CSc1nc(=O)n2cc(C)ccc2n1	none
O=C(NC(=S)Nc1cc(-c2nc3ccccc3[nH]2)ccc1Cl)c1ccc2c(c1)OCO2	STAT1 act 144.3
Clc1c(CSc2nc3ccccc3o2)nc2sccn12	NF-kB neuron act 8.1, APP 5'UTR act 136
CCCCN(C(=O)CSc1nnc(Nc2ccc(C)c(C)c2)s1)c1c(N)n(Cc2ccccc2)c(=O)[nH]c1=O	FLuc inh counter 63
CCOC(=O)C1CNc2cc(S(=O)(=O)CC)ccc2O1 (centres undefined)	none
COc1ccc(-c2cnn3c(N)c(S(=O)(=O)C(C)(C)C)cnc23)cc1	NF-kB neuron act 6.4
COc1cccc(C(=O)Nc2ccccc2N2CCCC2)c1	none
O=C(CNCCc1ccccc1)N1CCc2ccccc2C1	none
COc1cccc(NC(=O)NCCC2=CCCCC2)c1	none
Cc1cc(C)nc(NCCC(=O)O)n1	none
CCC1(CC)C(=O)C2=C3C1[C@H](C(=O)OC)C=C(C(=O)OC)C[C@H]3n1c(=O)n(-c3ccccc3)c(=O)n1[C@H]2C (some centres undefined)	none (no result: FLuc act counter, NF-kB neuron act, APP 5'UTR act, STAT1 act, FLuc inh counter)
O=C(COc1cccnc1[N+](=O)[O-])NCc1cccs1	none
OCC1CCCCN1C(=S)Nc1cccc(Cl)c1 (centres undefined)	STAT1 act 130
